Results from different studies.
Each line is one published result; the experiments were not run side by side.
Cell line: MCF7
Observed: cell growth or viability

COc1ccc(COC[C@@](O)(CNCc2ccccc2)[C@@H]2CC[C@@H](C)C[C@H]2OCc2ccc(OC)cc2)cc1  inhibition (MTT; 30 µM, 72 h): 102%
S=C(Nc1ccccc1)Nc1ccc(Oc2nnc(-c3ccc(Cl)cc3)c3ccccc23)cc1  cell death (MTT; 5 µM): 97.3%
COc1cc2ncnc(Nc3ccc4c(c3)/C(=C/c3cccc(Cl)c3)C(=O)N4C)c2cc1OC  IC50 (MTT): 4.62 µM
CCOC(=O)c1nn(-c2cccc(Cl)c2)/c(=N/N=C(\C)c2ccc(NC(=O)c3ccc(Cl)cc3)cc2)s1  viability (MTT; 1.25 µM): 3.36%
C[C@@H]1CC[C@@H]([C@@](C)(O)Cn2cnc3ccccc32)[C@H](OCc2ccccc2)C1  inhibition (MTT; 10 µM, 72 h): 55.2%
CC(=NNC(=S)Nc1ccccc1)c1ccc(Nc2nnc(-c3ccc(Cl)cc3)c3ccccc23)cc1  cell death (MTT; 0.625 µM): 43%
CC(=O)Nc1ccc(/C(C)=N/N=c2\sc(C(C)=O)nn2-c2ccc(C)cc2)cc1  viability (MTT; 2.5 µM): 34.6%
CC(=NNC(=O)c1ccccc1Br)c1ccc(Nc2nnc(-c3ccc(Cl)cc3)c3ccccc23)cc1  viability (MTT; 1.25 µM, 24 h): 31.3%
CC(=O)c1c(C)c2cnc(Nc3ccc(N4CCNCC4)cn3)nc2n(C2CCCC2)c1=O  EC50 (5 days): 0.0383 µM
O=C(Nc1ccc(Oc2nnc(-c3ccc(Cl)cc3)c3ccccc23)cc1)c1cccc([N+](=O)[O-])c1  cell death (MTT; 78 nM): 4.29%
CC(=O)c1nn(-c2ccc(C)cc2)/c(=N/N=C(\C)c2ccc(NC(=O)c3ccccc3)cc2)s1  viability (MTT; 5 µM): 6.47%
CC(=NNC(=O)c1ccccc1Cl)c1ccc(Nc2nnc(-c3ccc(Cl)cc3)c3ccccc23)cc1  viability (MTT; 0.312 µM, 24 h): 99.9%
C[C@@H]1CC[C@@H]([C@](O)(CNCc2ccc(F)cc2)COCc2ccc(F)cc2)[C@H](OCc2ccc(F)cc2)C1  inhibition (MTT; 30 µM, 72 h): 97.2%
CC(=NNC(=O)c1ccncc1)c1ccc(Nc2nnc(-c3ccc(Cl)cc3)c3ccccc23)cc1  cell death (MTT; 2.5 µM): 94.4%
C=C(COCc1ccc(OC)cc1)[C@@H]1CC[C@@H](C)C[C@H]1OCc1ccc(OC)cc1  inhibition (MTT; 30 µM, 72 h): 24%
CC(=O)c1nn(-c2ccccc2Cl)/c(=N/N=C(\C)c2ccc(NC(=O)c3ccccc3)cc2)s1  viability (MTT; 78 nM): 47.5%
C[C@@H]1CC[C@@H]([C@](O)(CNCc2ccccc2)COCc2ccc(F)cc2)[C@H](OCc2ccc(F)cc2)C1  inhibition (MTT; 10 µM, 72 h): 95.7%
COc1ccc(-c2cc(-c3ccc(OC)cc3)c3c(=O)n(C)c(=O)n(C)c3n2)cc1  IC50 (MTT; 48 h): 18.6 µM
C[C@@H]1CC[C@@H]([C@](C)(O)CNCc2ccccc2)[C@H](OCc2ccccc2)C1  inhibition (MTT; 30 µM, 72 h): 98%
CCOC(=O)c1nn(-c2cccc(Cl)c2)/c(=N/N=C(\C)c2ccc(NC(=O)c3ccccc3)cc2)s1  viability (MTT; 1.25 µM): 2.59%
